Data taken from ChEMBL document CHEMBL1177643, “Synthesis, DNA-binding ability and anticancer activity of benzothiazole/benzoxazole-pyrrolo[2,1-c][1,4]benzodiazepine conjugates” (Bioorg Med Chem, 2010).

Tests used:
Format in all cases: functional
Malme-3M = experiment: Growth inhibition of human MALME-3M cells after 48 hrs by sulforhodamine B assay
Procedure, shortened: (§1)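 Panel of 60 human cancer cell lines; for each compound, dose–response curves per cell line measured at a minimum of five concentrations at 10-fold dilutions. Cells exposed continuously to drug for 48 h, and growth was read out by sulforhodamine B staining.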

M14 = experiment: Growth inhibition of human M14 cells after 48 hrs by sulforhodamine B assay; conditions: M14, 48 h; procedure, shortened: as §1
SK-MEL-2 = experiment: Growth inhibition of human SK-MEL-2 cells after 48 hrs by sulforhodamine B assay; conditions: SK-MEL-2, 48 h; procedure, shortened: as §1
SK-MEL-28 = experiment: Growth inhibition of human SK-MEL-28 cells after 48 hrs by sulforhodamine B assay; conditions: SK-MEL-28, 48 h; procedure, shortened: as §1
SK-MEL-5 = experiment: Growth inhibition of human SK-MEL-5 cells after 48 hrs by sulforhodamine B assay; conditions: SK-MEL-5, 48 h; procedure, shortened: as §1
UACC-257 = experiment: Growth inhibition of human UACC257 cells after 48 hrs by sulforhodamine B assay; conditions: UACC-257, 48 h; procedure, shortened: as §1
UACC-62 = experiment: Growth inhibition of human UACC62 cells after 48 hrs by sulforhodamine B assay; conditions: UACC-62, 48 h; procedure, shortened: as §1
IGROV-1 = experiment: Growth inhibition of human IGROV1 cells after 48 hrs by sulforhodamine B assay; conditions: IGROV-1, 48 h; procedure, shortened: as §1
OVCAR-3 = experiment: Growth inhibition of human OVCAR-3 cells after 48 hrs by sulforhodamine B assay; conditions: OVCAR-3, 48 h; procedure, shortened: as §1
OVCAR-4 = experiment: Growth inhibition of human OVCAR4 cells after 48 hrs by sulforhodamine B assay; conditions: OVCAR-4, 48 h; procedure, shortened: as §1
OVCAR-5 = experiment: Growth inhibition of human OVCAR5 cells after 48 hrs by sulforhodamine B assay; conditions: OVCAR-5, 48 h; procedure, shortened: as §1
OVCAR-8 = experiment: Growth inhibition of human OVCAR8 cells after 48 hrs by sulforhodamine B assay; conditions: OVCAR-8, 48 h; procedure, shortened: as §1
SK-OV-3 = experiment: Growth inhibition of human SKOV3 cells after 48 hrs by sulforhodamine B assay; conditions: SK-OV-3, 48 h; procedure, shortened: as §1
786-0 = experiment: Growth inhibition of human 786-0 cells after 48 hrs by sulforhodamine B assay; conditions: 786-0, 48 h
Procedure, shortened: (§2)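 Dose–response in each cell line over at least five concentrations at 10-fold dilutions, with 48 h continuous exposure and sulforhodamine B read-out.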

A498 = experiment: Growth inhibition of human A498 cells after 48 hrs by sulforhodamine B assay; conditions: A498, 48 h; procedure, shortened: as §2
ACHN = experiment: Growth inhibition of human ACHN cells after 48 hrs by sulforhodamine B assay; procedure, shortened: as §2
CAKI-1 = experiment: Growth inhibition of human Caki1 cells after 48 hrs by sulforhodamine B assay; conditions: CAKI-1, 48 h; procedure, shortened: as §2
RXF 393 = experiment: Growth inhibition of human RXF393 cells after 48 hrs by sulforhodamine B assay; conditions: RXF 393, 48 h; procedure, shortened: as §1
SN12C = experiment: Growth inhibition of human SN12C cells after 48 hrs by sulforhodamine B assay; procedure, shortened: as §1
TK-10 = experiment: Growth inhibition of human TK10 cells after 48 hrs by sulforhodamine B assay; conditions: TK-10, 48 h; procedure, shortened: as §1
UO-31 = experiment: Growth inhibition of human UO31 cells after 48 hrs by sulforhodamine B assay; conditions: UO-31, 48 h; procedure, shortened: as §1
PC-3 = experiment: Growth inhibition of human PC3 cells after 48 hrs by sulforhodamine B assay; conditions: PC-3, 48 h; procedure, shortened: as §1
DU-145 = experiment: Growth inhibition of human DU145 cells after 48 hrs by sulforhodamine B assay; conditions: DU-145, 48 h; procedure, shortened: as §2
MCF7 = experiment: Growth inhibition of human MCF7 cells after 48 hrs by sulforhodamine B assay; conditions: MCF7, 48 h; procedure, shortened: as §1
NCI/ADR-RES = experiment: Growth inhibition of human NCI/ADR-RES cells after 48 hrs by sulforhodamine B assay; procedure, shortened: as §1
MDA-MB-231 = experiment: Growth inhibition of human MDA-MB-231 cells after 48 hrs by sulforhodamine B assay; conditions: MDA-MB-231, 48 h; procedure, shortened: as §1
Hs-578T = experiment: Growth inhibition of human Hs 578T cells after 48 hrs by sulforhodamine B assay; procedure, shortened: as §1
MDA-MB-435 = experiment: Growth inhibition of human MDA-MB-435 cells after 48 hrs by sulforhodamine B assay; conditions: MDA-MB-435, 48 h; procedure, shortened: as §1
BT-549 = experiment: Growth inhibition of human BT549 cells after 48 hrs by sulforhodamine B assay; conditions: BT-549, 48 h; procedure, shortened: as §2
T47D = experiment: Growth inhibition of human T47D cells after 48 hrs by sulforhodamine B assay; procedure, shortened: as §1

COc1cc2c(cc1OCCCCOc1ccc(-c3nc4ccccc4s3)cc1)N=C[C@@H]1CCCN1C2=O
GI50 (Malme-3M): 1.26 µM | GI50 (M14): 0.537 µM | GI50 (SK-MEL-2): 0.389 µM | GI50 (SK-MEL-28): 2.14 µM | GI50 (SK-MEL-5): 0.347 µM | GI50 (UACC-257): 2.19 µM | GI50 (UACC-62): 0.794 µM | GI50 (IGROV-1): 2.4 µM | GI50 (OVCAR-3): 0.38 µM | GI50 (OVCAR-4): 1.15 µM | GI50 (OVCAR-5): 0.331 µM | GI50 (OVCAR-8): 0.759 µM | GI50 (SK-OV-3): 1.23 µM | GI50 (786-0): 0.214 µM | GI50 (A498): 2.04 µM | GI50 (ACHN): 0.363 µM | GI50 (CAKI-1): 0.355 µM | GI50 (RXF 393): 0.191 µM | GI50 (SN12C): 0.631 µM | GI50 (TK-10): 0.479 µM | GI50 (UO-31): 0.661 µM | GI50 (PC-3): 0.295 µM | GI50 (DU-145): 0.269 µM | GI50 (MCF7): 0.324 µM | GI50 (NCI/ADR-RES): 1.15 µM | GI50 (MDA-MB-231): 0.269 µM | GI50 (Hs-578T): 0.501 µM | GI50 (MDA-MB-435): 0.447 µM | GI50 (BT-549): 0.182 µM | GI50 (T47D): 0.219 µM
